{
  "source": "paper PMC3475454",
  "about": "(Bioscience Reports, 2012)",
  "key": {"firefly luciferase [1]": {"system": "firefly luciferase", "settings": "cited from earlier work"}, "firefly luciferase [2]": {"target": "T1, firefly luciferase (Photinus pyralis, UniProt P08659)", "T1 sequence (P08659 whole entry)": "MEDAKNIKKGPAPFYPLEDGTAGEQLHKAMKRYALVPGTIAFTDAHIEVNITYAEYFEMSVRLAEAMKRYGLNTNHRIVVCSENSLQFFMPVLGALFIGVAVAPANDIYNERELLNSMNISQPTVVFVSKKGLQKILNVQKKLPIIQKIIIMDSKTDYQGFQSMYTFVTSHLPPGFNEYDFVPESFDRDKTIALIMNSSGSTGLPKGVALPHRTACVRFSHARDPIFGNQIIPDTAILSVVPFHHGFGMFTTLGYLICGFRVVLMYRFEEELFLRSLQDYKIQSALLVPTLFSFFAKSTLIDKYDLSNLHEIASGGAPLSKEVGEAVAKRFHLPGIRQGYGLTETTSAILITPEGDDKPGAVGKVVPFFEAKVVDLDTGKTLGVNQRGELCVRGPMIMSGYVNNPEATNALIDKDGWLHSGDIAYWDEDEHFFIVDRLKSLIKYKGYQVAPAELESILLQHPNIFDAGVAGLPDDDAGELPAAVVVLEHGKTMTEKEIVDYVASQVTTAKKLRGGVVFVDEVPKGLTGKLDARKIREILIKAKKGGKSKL", "experiment": "Firefly luciferase reporter", "assay_type": "cell-based", "settings": "20 μM; for Firefly luciferase inhibition in cells: stably transfected cell lines", "summary_of_the_method": "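Stably STF-transfected 70.4- and 55.1c-derived mouse hepatoma clones, with G418 removed at plating, were exposed in culture to 20 μM test compound (0.1% DMSO) for 1 h or 24 h. Cells were lysed in passive lysis buffer. Signal was normalised to Alamar Blue vitality and expressed as % untreated; n=3 and 4.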"}, "Ultra-Glo luciferase": {"target": "T2, Ultra-Glo luciferase (Photuris pensylvanica, UniProt Q27757)", "T2 sequence (Q27757 1-545)": "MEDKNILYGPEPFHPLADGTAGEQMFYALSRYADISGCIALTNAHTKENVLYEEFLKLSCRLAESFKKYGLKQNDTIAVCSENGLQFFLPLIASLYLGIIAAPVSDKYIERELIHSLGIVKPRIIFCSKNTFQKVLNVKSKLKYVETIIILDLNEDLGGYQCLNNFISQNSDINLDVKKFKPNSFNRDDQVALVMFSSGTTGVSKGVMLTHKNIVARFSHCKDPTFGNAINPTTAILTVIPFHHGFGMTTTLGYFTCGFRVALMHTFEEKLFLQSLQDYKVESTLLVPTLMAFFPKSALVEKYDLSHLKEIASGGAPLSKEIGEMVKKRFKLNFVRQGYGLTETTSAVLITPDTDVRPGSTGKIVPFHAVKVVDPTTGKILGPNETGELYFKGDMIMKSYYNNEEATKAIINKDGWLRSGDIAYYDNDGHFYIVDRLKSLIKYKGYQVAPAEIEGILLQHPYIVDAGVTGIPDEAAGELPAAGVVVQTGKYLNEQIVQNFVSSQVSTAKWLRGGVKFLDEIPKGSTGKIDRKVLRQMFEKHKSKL", "settings": "ref Promega Corporation web page; cited from earlier work"}, "firefly luciferase [3]": {"target": "T1, firefly luciferase", "experiment": "Firefly luciferase activity assay in cell lysates, compound added to lysate", "assay_type": "biochemical", "settings": "for IC50: IC50 for firefly luciferase inhibition"}, "Renilla luciferase": {"target": "Renilla luciferase (Renilla reniformis, UniProt P27652)", "sequence (P27652 whole entry)": "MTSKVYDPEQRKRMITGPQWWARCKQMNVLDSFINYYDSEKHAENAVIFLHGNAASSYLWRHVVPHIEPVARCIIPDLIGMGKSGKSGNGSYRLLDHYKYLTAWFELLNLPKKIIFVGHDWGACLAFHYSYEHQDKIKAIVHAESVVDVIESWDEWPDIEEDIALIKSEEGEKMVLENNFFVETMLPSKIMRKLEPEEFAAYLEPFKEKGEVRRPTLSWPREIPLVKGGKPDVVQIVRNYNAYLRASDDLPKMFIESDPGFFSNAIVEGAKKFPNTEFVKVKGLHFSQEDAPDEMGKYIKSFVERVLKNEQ", "experiment": "Renilla luciferase activity assay in cell lysates", "assay_type": "biochemical", "settings": "20 μM added to lysates of Hepa1c1c7, 70.4 and 55.1c cells", "summary_of_the_method": "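Hepa1c1c7, 70.4 and 55.1c cells were transfected with CMV-driven Renilla luciferase plasmid. After 24 h, cells were lysed in passive lysis buffer. 20 μM test compound (1% v/v of 2 mM DMSO stock) was added to the lysate 5 min before reading. Luminescence was read for 10 s; n=3 and 4.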"}, "Gaussia luciferase": {"system": "Gaussia luciferase", "experiment": "Gaussia luciferase activity assay in cell culture supernatant", "assay_type": "biochemical", "settings": "20 μM, Hepa1c1c7, 70.4 and 55.1c cells", "summary_of_the_method": "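Hepa1c1c7, 70.4 and 55.1c cells were transfected by Lipofectamine 2000 with an AP-1-responsive Gaussia luciferase vector. After 24 h, culture supernatant was taken. 20 μM test compound (1% v/v of 2 mM DMSO solution) was added 5 min before reading. Luminescence was read for 10 s; n=3 and 4.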"}, "firefly luciferase [4]": {"target": "T1, firefly luciferase", "experiment": "Monitoring of firefly luciferase in living cells with D-luciferin-ethylester", "assay_type": "cell-based", "settings": "20 μM, 30 min pre-incubation, 70.4 K15 and 55.1c K65 cells", "summary_of_the_method": "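Living 70.4 K15 and 55.1c K65 cells stably expressing firefly luciferase were pre-incubated for 30 min in medium with 20 μM test compound (37°C, 5% CO2) and then washed with PBS. After 5 min, signal was read on a plate reader over 4 min or on a CCD camera over 8 min; n=4.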"}, "[5]": {"system": "β-catenin target genes Axin2 and Gpr49", "experiment": "Real-time RT-PCR of β-catenin target genes", "assay_type": "cell-based, mouse", "settings": "20 μM, 24 h"}, "firefly luciferase [6]": {"target": "T1, firefly luciferase", "experiment": "Inhibition of pure commercially available firefly luciferase", "assay_type": "biochemical", "settings": "10 μM, different enzyme concentrations", "summary_of_the_method": "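Purified commercial firefly luciferase was prepared as a stock of 1 mg/ml in luciferase assay buffer lacking ATP and D-luciferin, supplemented with 0.1% BSA. Several enzyme concentrations were assayed with 10 μM test compound. Values are means of two experiments.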"}},
  "data": [
    {"smiles": "Cc1cccc(/C=C/c2ccccc2)n1", "note": "[SIB-1893]", "values": [
      {"measurement": "Efficacy of firefly luciferase inhibition", "setting": "firefly luciferase [1]; compared with NFκBAI4", "result": "somewhat lower efficacy"}
    ]},
    {"smiles": "Oc1ccc(/C=C/c2cc(O)cc(O)c2)cc1", "note": "[Resveratrol, 3,5,4′-trihydroxy-trans-stilbene]", "values": [
      {"measurement": "Firefly luciferase inhibition in cells", "setting": "firefly luciferase [2]; 1 h incubation", "result": "weaker"},
      {"measurement": "Firefly luciferase inhibition in cells", "setting": "firefly luciferase [2]; 24 h incubation", "result": "disappeared in all cell lines"},
      {"measurement": "Mechanism of inhibition with respect to ATP and D-luciferin", "setting": "firefly luciferase [1]", "result": "non-competitive"},
      {"measurement": "Resistance of Ultra-Glo luciferase against inhibition", "setting": "Ultra-Glo luciferase", "result": "more resistant"}
    ]},
    {"smiles": "COc1ccc(/C=C/c2ccccc2F)cc1", "note": "[NFκBAI4, (E)-2-fluoro-4′-methoxystilbene]", "values": [
      {"measurement": "Decay of the luminescence signal", "setting": "firefly luciferase [3]; 1 μM, coenzyme A-free buffer, 9 min, compared with untreated lysate", "result": "somewhat less pronounced"},
      {"measurement": "Quenching of remnant firefly signal by Renilla buffer", "setting": "firefly luciferase [3]; 20 μM added to Renilla buffer", "result": "further improved"},
      {"measurement": "Inhibition of firefly luciferase signals", "setting": "firefly luciferase [3]; 20 μM added to lysates of untreated transiently transfected Hepa1c1c7, 70.4 and 55.1c cells", "result": "strongly inhibited"},
      {"measurement": "IC50", "setting": "firefly luciferase [3]; lysate of 55.1cSTF K53 cells", "result": 950, "unit": "nM"},
      {"measurement": "IC50", "setting": "firefly luciferase [3]; lysate of 55.1cSTF K65 cells", "result": 1420, "unit": "nM"},
      {"measurement": "IC50", "setting": "firefly luciferase [3]; lysate of 70.4STF K15 cells", "result": 850, "unit": "nM"},
      {"measurement": "IC50", "setting": "firefly luciferase [3]; lysate of 70.4STF K31 cells", "result": 880, "unit": "nM"},
      {"measurement": "IC50", "setting": "firefly luciferase [3]; reaction buffer without coenzyme A, results not shown", "result": "~1000", "unit": "nM"},
      {"measurement": "Mechanism of inhibition with respect to ATP and D-luciferin", "setting": "firefly luciferase [3]; varied ATP and D-luciferin, mixed hyperbolic fit", "result": "non-competitive"},
      {"measurement": "Effect on Renilla luciferase", "setting": "Renilla luciferase", "result": "not affected"},
      {"measurement": "Effect on Gaussia luciferase", "setting": "Gaussia luciferase", "result": "not affected"},
      {"measurement": "Duration of firefly luciferase inhibition in living cells", "setting": "firefly luciferase [2]", "result": "> 24", "unit": "h"},
      {"measurement": "Firefly luciferase inhibition in cells", "setting": "firefly luciferase [2]; 1 h incubation", "result": "strongly inhibited"},
      {"measurement": "Luminescence of STF firefly luciferase reporter", "setting": "firefly luciferase [2]; 24 h, transiently transfected Hepa1c1c7, 70.4 and 55.1c cells", "result": "strong decrease of luminescence"},
      {"measurement": "Firefly luciferase inhibition in cells", "setting": "firefly luciferase [2]; 24 h incubation", "result": "still pronounced"},
      {"measurement": "Firefly luciferase inhibition in cells", "setting": "firefly luciferase [2]; 48 h incubation", "result": "still visible in 70.4-derived, but not in 55.1c-derived, cell lines"},
      {"measurement": "Firefly luciferase activity in living cells", "setting": "firefly luciferase [4]", "result": "effectively inhibits"},
      {"measurement": "mRNA levels of Axin2 and Gpr49", "setting": "[5]", "result": "not accompanied by a decrease in mRNA levels"},
      {"measurement": "Inhibition of pure firefly luciferase", "setting": "firefly luciferase [6]", "result": "also inhibited"}
    ]}
  ]
}
